Screening results from PubChem.
14-3-3 Bad inh: disrupts binding of bovine 14-3-3 zeta to phospho-Bad peptide. TR-FRET 14-3-3zeta/Dy647-pBad peptide displacement, 1 h. inhibition, % at 21.7 µM. actives 0.71% (n = 220,000). AID 781;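 active means inhibition above about 70%, limit read from the data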
Target sequence (P63103 whole entry, looked up): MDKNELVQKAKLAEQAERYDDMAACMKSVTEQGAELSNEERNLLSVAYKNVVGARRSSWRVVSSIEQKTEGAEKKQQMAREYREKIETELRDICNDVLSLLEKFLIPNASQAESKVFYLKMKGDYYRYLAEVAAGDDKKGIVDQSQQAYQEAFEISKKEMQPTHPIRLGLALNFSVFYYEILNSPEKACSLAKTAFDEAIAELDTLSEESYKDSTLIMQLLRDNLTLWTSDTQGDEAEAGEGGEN
eIF4E-4G inh: inhibitors of eIF4E and eIF4G interaction in translation initiation. TR-FRET eIF4E-eIF4GI(517-606) binding, 2 h. AID 782. P63073+Q04637. actives 0.37% (n = 220,000). inhibition, % at 21.7 µM
WT yeast gro inh: growth inhibition of WT yeast, mitochondrial fusion screen | mitochondrial fusion phenotypic screen, WT strain | inhibition, % at 10 µM | actives 2.1% (n = 190,000); in the data active means inhibition above about 58%; tested in S. cerevisiae
EBV gp42 inh: EBV gp42 inhibition. inhibition, % (tested at 21.74 µM). Fluorescence polarization binding assay, mP read-out. AID 1085. Q1HVG2. actives 0.42% (n = 220,000); in the data active means inhibition above about 50%
RBBP9 inhibitor: human RBBP9 hydrolase inhibition; inhibition, % at 7.94 µM; recombinant RBBP9, FP-Rh probe fluorescence polarization; actives 0.2% (n = 220,000); O75884; AID 1515;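 active means inhibition above the campaign mean of all tested compounds plus 3 SD, cut at about 14% in these data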
Target sequence (O75884 whole entry, looked up): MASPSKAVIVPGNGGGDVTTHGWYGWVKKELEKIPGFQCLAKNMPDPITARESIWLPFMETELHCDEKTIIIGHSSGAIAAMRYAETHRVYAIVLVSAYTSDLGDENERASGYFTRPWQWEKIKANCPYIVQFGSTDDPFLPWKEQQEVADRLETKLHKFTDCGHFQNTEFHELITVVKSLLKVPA
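system = RBBP9 protein | input = RBBP9 at 2.5 µM in dispensed solution, before mixing | measured by = fluorescence polarization (mP), excitation 525 nm, emission 598 nm | incubation = enzyme-compound preincubation 30 min, then probe labeling 45 min, 25 °C | buffer or medium = Tris-NaCl-Pluronic buffer, pH 8.0 | compound = single dose 7.94 µM | also added = FP-Rh probe, 375 nM dispensing solution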
NCF1 inh: inhibitors of human p47phox binding; P14598; p47phox/p22phox peptide binding, fluorescence polarization, 2 h; inhibition, % at 24.7 µM; actives 0.53% (n = 220,000); AID 1274
Numbers stand for hits; n = inactive; x = no result shown; [ ] = another dose, or the depositor's remark. In the library only some 3.7% were active in any assay of this set; here they are far more common.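 How the source made its calls, unless noted: active means inhibition above about 30% (limit read from the data); inactive means the rest.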

SMILES	14-3-3 Bad inh	eIF4E-4G inh	WT yeast gro inh	EBV gp42 inh	RBBP9 inhibitor	NCF1 inh
CC1Cc2ccccc2N1C(=O)CSCC(=O)O (stereo not drawn)	n	n	n	n	n	n
COCCN(C(=O)C1CCC1)c1nnc(-c2cccnc2)s1	n	n	n	n	n	n
COc1ccc(/C=N/OCC(=O)NCc2cccs2)c(OC)c1	n	n	n	n	n	n
Cc1cccc(N2CCN(C(=O)c3cc4n(n3)C(C(F)(F)F)CC(c3ccco3)N4)CC2)c1C (stereo not drawn)	n	n	60.8	n	n	n
O=C(N/N=C/c1cn(-c2cccs2)nc1-c1ccccc1)c1ccccc1Br	n	n	n	n	n	n
Cc1ccc(NC(=O)CC2C(=O)NCCN2C(=S)Nc2ccccc2)c(C)c1 (stereo not drawn)	75	n	n	n	n	n
CN(CC1CCOCC1)C(=O)CC1C(=O)NCCN1Cc1ccc(Cl)c(F)c1 (stereo not drawn)	n	n	x	n	n	n
C/C(=N\NC(=O)C1(C)NC(C)(C)Cc2ccccc21)c1ccccc1 (stereo not drawn)	n	n	n	n	n	n
COc1ccc(S(=O)(=O)NCCN2CCOCC2)c2ccccc12	n	n	n	n	n	n
C=CCNC(=O)c1onc(CSc2cccc(OC)c2)c1C(=O)O	n	n	n	n	n	32
COc1cc(OC)c(-c2noc(C(=O)OC(C)(C)C)c2C(=O)OC(C)(C)C)c(OC)c1	n	n	n	n	n	n
COc1ccc2nc(N3CCCC3)c(C#N)cc2c1	n	n	n	126.7	n	n
COC(=O)/C(C#N)=C/N(C)C	n	n	x	n	n	n
COc1ccccc1N1CCN(CC(O)COc2c(OC)cccc2OC)CC1 (stereo not drawn)	n	n	n	n	n	n
CCCCSc1nnc(CSc2ncccn2)n1C	n	n	n	n	n	n
C/C(=N\Nc1ccc(C(=O)c2c(C)cc3ccccn23)cc1[N+](=O)[O-])c1ccc(O)cc1	n	n	x	n	n	n
Oc1ccccc1/C=N/NC(=S)NC1CC2CC1C1C=CCC21 (stereo not drawn)	n	n	x	n	n	n
S=c1nc2ccccc2c2nc(-c3ccccc3)[nH]n12	n	n	71	n	n	n
COc1ccccc1/C=C/C(=O)c1c2c(c(C)[nH]c1=O)CCCC2	n	67	n	n	n	n
S=C(NNc1ccc2ccccc2c1)NC1CCCCC1	n	n	78	n	n	n
CC(C)OC(=O)c1cccnc1N1CCN(c2cccc(Cl)c2)CC1	n	n	73	n	n	n
COc1ccc(S(=O)(=O)Nc2cc(Sc3ncn[nH]3)c(O)c3ccccc23)cc1	87[fluorescence artefact?]	46[fluorescence artefact?]	94	n	n	n
NC(=O)c1c(NC(=O)Cn2nc(C(=O)O)c3ccccc3c2=O)sc2c1CCCC2	n	n	x	53	n	n
N#CCCn1cc(C(=O)Nc2ccccc2Br)c(-c2cc3ccccc3o2)n1	n	n	n	n	n	n
Cc1cccc(-n2ccnc2CN2CCN(C(C)C)C(CCO)C2)c1 (stereo not drawn)	n	n	x	n	n	n
SMILES	14-3-3 Bad inh	eIF4E-4G inh	WT yeast gro inh	EBV gp42 inh	RBBP9 inhibitor	NCF1 inh
CC(=O)N1CCC(O)(c2cccc(C(F)(F)F)c2)CC1	n	n	96	n	n	n
Cc1ccc(SCC(=O)NCc2ccco2)cc1	n	n	n	n	n	n
CN(N)c1nc(C(F)(F)F)nc2ccccc12	n	n	n	n	n	n
COCCNC(=S)Nc1ccc(Cl)c(Cl)c1	n	n	n	n	n	n
O=Nc1c(O)n(Cc2cccc(Cl)c2)c2ccccc12	n	n	67	n	n	n
CCOc1ccc(S(=O)(=O)N2CCCC2)cc1	n	n	n	n	n	n
CCn1c(Sc2nc(C)nc3scc(-c4cccs4)c23)n[nH]c1=O	n	n	82	n	n	n
CCCCn1nc(C(=O)Nc2cc(S(=O)(=O)N(C)C)ccc2C)c2ccccc2c1=O	n	n	x	n	n	n
COc1ccc(-c2cc(C(=O)Nc3c(C)n(C)n(-c4ccccc4)c3=O)no2)cc1OC	n	n	n	n	n	n
Cc1noc(C)c1S(=O)(=O)N(CCc1ccccc1)Cc1ccccc1	n	n	70	n	n	n
COC(=O)c1ccc2c(c1O)C(=O)c1ccccc1C2=O	n	n	65.7	n	n	n
CCOc1cc(N2CCOCC2)c(OCC)cc1NC(=O)c1cc(-c2ccco2)nc2ccccc12	n	n	n	n	n	30
